Experimental data from ChEMBL document CHEMBL4673272, “Discovery of cyclic sulfonamide derivatives as potent inhibitors of SARS-CoV-2” (Bioorg Med Chem Lett, 2021).

Tests used:
SARS-CoV-2 = assay: Antiviral activity against SARS-CoV-2 betaCoV/KOR/KCDC03/2020 infected in African green monkey Vero cells assessed as inhibition of virus-induced cytopathic effect measured after 24 hrs by immunofluorescence assay; format: functional, organism-based; conditions: Severe acute respiratory syndrome coronavirus 2, betaCoV/KOR/KCDC03/2020, Vero
[1] = Cytotoxicity against African green monkey Vero cells infected with SARS-CoV-2 betaCoV/KOR/KCDC03/2020 assessed as reduction in cell viability measured after 72 hrs by CellTiter-Glo Luminescent Cell Viability Assay; format: cell-based; conditions: chlorocebus sabaeus
[2] = Selectivity index, ratio of CC50 for African green monkey Vero cells infected with SARS-CoV-2 betaCoV/KOR/KCDC03/2020 to IC50 for SARS-CoV-2 betaCoV/KOR/KCDC03/2020
[3] = Half life in rat at 5 mg/kg, iv or 10 mg/kg, po; format: ADME, organism-based; conditions: in vivo
Outline: (§1)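 Rats, n = 3, were dosed at 5 mg/kg IV and 10 mg/kg PO. Cmax, T1/2, clearance and oral bioavailability (F) were derived from these two dosing routes.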

CHO-K1 = assay: Cytotoxicity against CHO-K1 cells; format: cell-based, Cricetulus griseus; conditions: chinese hamster
Outline: (§2)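 Cell-line panel used for cytotoxicity: Vero, African green monkey kidney; HFL-1, human embryonic lung; L929 (NCTC clone 929), mouse fibroblast; NIH 3T3, mouse embryonic fibroblast; CHO-K1, Chinese hamster ovary. Values given in μM.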

HFL1 = assay: Cytotoxicity against human HFL-1 cells; format: cell-based; outline: as §2
[4] = Oral bioavailability in rat at 10 mg/kg; format: ADME, organism-based; conditions: in vivo; outline: as §1
NIH3T3 = assay: Cytotoxicity against mouse NIH/3T3 cells; format: cell-based; outline: as §2
Vero = assay: Cytotoxicity against African green monkey Vero cells; format: cell-based; conditions: chlorocebus sabaeus; outline: as §2
[5] = Clearance in rat at 5 mg/kg, iv or 10 mg/kg, po; format: ADME, organism-based; conditions: in vivo; outline: as §1
hERG (KCNH2) = hERG (KCNH2) (Homo sapiens, UniProt Q12809); assay: Inhibition of human ERG at 10 uM relative to control
[6] = Metabolic stability in monkey microsomes assessed as parent compound remaining incubated for 30 mins; format: ADME, Macaca mulatta, Microsome; conditions: rhesus monkey, read-out: Stabilty
[7] = Metabolic stability in human microsomes assessed as parent compound remaining incubated for 30 mins; format: ADME, Microsome; conditions: read-out: Stabilty
[8] = Cmax in rat at 5 mg/kg, iv or 10 mg/kg, po; format: ADME, organism-based; set-up: dose 10 mg/kg; conditions: in vivo; outline: as §1
L929 = assay: Cytotoxicity against mouse L929 cells; format: cell-based; outline: as §2

hERG (KCNH2), sequence (Q12809 whole entry): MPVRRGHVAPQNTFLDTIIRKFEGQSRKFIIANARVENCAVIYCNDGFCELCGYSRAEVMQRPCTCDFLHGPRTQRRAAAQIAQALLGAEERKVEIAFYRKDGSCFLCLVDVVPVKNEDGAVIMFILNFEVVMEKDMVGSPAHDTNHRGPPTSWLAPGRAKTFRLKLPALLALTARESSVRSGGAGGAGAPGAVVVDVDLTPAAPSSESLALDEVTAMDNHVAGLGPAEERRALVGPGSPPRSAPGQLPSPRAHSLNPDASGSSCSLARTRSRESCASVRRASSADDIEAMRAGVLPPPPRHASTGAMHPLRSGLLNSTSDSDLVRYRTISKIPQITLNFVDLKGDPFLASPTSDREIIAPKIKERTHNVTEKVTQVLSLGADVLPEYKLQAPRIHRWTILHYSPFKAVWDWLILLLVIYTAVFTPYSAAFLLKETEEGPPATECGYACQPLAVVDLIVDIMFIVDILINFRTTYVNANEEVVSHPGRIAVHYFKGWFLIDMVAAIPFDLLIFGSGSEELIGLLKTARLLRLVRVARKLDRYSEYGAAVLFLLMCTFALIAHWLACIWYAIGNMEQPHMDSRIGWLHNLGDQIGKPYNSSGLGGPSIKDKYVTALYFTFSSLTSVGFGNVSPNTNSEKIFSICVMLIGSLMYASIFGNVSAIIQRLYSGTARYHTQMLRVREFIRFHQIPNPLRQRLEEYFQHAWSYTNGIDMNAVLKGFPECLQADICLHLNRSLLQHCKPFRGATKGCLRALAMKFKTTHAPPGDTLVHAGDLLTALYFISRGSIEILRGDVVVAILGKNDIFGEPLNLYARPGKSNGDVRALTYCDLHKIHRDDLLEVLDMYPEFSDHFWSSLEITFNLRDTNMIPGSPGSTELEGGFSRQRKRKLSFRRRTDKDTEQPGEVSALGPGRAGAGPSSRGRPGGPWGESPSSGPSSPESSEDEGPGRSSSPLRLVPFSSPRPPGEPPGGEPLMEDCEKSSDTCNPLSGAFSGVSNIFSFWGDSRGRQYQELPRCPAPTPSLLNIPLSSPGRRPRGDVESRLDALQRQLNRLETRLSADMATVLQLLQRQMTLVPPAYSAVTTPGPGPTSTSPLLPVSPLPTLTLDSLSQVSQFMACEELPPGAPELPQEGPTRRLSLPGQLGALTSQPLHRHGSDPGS

Compound: O=C(CN1C(C(=O)c2ccc(F)cc2)=C(O)c2ccccc2S1(=O)=O)Nc1cccc(F)c1
- IC50 (SARS-CoV-2): 15.3 µM
- CC50 at 72 h [1]: > 25 µM

Compound: O=C(CN1C(C(=O)c2ccc(F)c(Cl)c2)=C(O)c2ccc(F)cc2S1(=O)=O)Nc1cccc(OC(F)(F)F)c1
- IC50 (SARS-CoV-2): 3.1 µM
- CC50 at 72 h [1]: > 25 µM
- Ratio CC50/IC50 [2]: 8.9

Compound: COc1ccc(C(=O)C2=C(O)c3ccccc3S(=O)(=O)N2CC(=O)Nc2ccc(C(F)(F)F)cc2)cc1
- IC50 (SARS-CoV-2): 8.6 µM
- CC50 at 72 h [1]: > 25 µM
- Ratio CC50/IC50 [2]: 2.5

Compound: O=C(CN1C(C(=O)c2cccc(Cl)c2)=C(O)c2ccccc2S1(=O)=O)Nc1ccc(C(F)(F)F)cc1
- IC50 (SARS-CoV-2): 4.1 µM
- CC50 at 72 h [1]: > 25 µM
- Ratio CC50/IC50 [2]: 5.8

Compound: O=C(/C=C/N1C(C(=O)c2ccc(F)c(Cl)c2)=C(O)c2ccccc2S1(=O)=O)Nc1cccc(OC(F)(F)F)c1
- IC50 (SARS-CoV-2): 6.6 µM
- CC50 at 72 h [1]: > 25 µM
- Ratio CC50/IC50 [2]: 3.6

Compound: CNc1ccc2c(c1)S(=O)(=O)N(CC(=O)Nc1ccc(C(F)(F)F)cc1)C(C(=O)c1ccc(F)c(Cl)c1)=C2O
- IC50 (SARS-CoV-2): 13.8 µM
- CC50 at 72 h [1]: > 25 µM
- Ratio CC50/IC50 [2]: 1.3

Compound: N#Cc1ccc(C(=O)C2=C(O)c3ccccc3S(=O)(=O)N2CC(=O)Nc2ccc(C(F)(F)F)cc2)cc1
- IC50 (SARS-CoV-2): 9.3 µM
- CC50 at 72 h [1]: > 25 µM
- Ratio CC50/IC50 [2]: 1.4

Compound: COc1ccc(C(=O)C2=C(O)c3ccccc3S(=O)(=O)N2CC(=O)Nc2cccc(OC(F)(F)F)c2)cc1
- IC50 (SARS-CoV-2): 11.6 µM
- CC50 at 72 h [1]: > 25 µM
- Ratio CC50/IC50 [2]: 2

Compound: N#Cc1cccc(C(=O)C2=C(O)c3ccccc3S(=O)(=O)N2CC(=O)Nc2cccc(OC(F)(F)F)c2)c1
- IC50 (SARS-CoV-2): 14.3 µM
- CC50 at 72 h [1]: > 25 µM
- Ratio CC50/IC50 [2]: 1.6

Compound: O=C(CN1C(C(=O)c2ccc(F)cc2)=C(O)c2ccccc2S1(=O)=O)Nc1ccc(C(F)(F)F)cc1
- IC50 (SARS-CoV-2): 5.3 µM
- CC50 at 72 h [1]: > 25 µM
- Ratio CC50/IC50 [2]: 4.7

Compound: O=C(CN1C(C(=O)c2ccc(F)cc2)=C(O)c2ccccc2S1(=O)=O)Nc1ccccc1
- IC50 (SARS-CoV-2): > 25 µM
- CC50 at 72 h [1]: > 25 µM
- Ratio CC50/IC50 [2]: 1

Compound: O=C(CN1C(C(=O)c2ccc(F)c(Cl)c2)=C(O)c2ccc(F)cc2S1(=O)=O)Nc1cccc(Cl)c1
- IC50 (SARS-CoV-2): 2.2 µM
- CC50 at 72 h [1]: > 25 µM
- Ratio CC50/IC50 [2]: 12.1

Compound: O=C(CN1C(C(=O)c2ccccc2)=C(O)c2ccccc2S1(=O)=O)Nc1cccc(OC(F)(F)F)c1
- IC50 (SARS-CoV-2): 11.5 µM
- CC50 at 72 h [1]: > 25 µM
- Ratio CC50/IC50 [2]: 2.1

Compound: N#Cc1cccc(C(=O)C2=C(O)c3ccccc3S(=O)(=O)N2CC(=O)c2ccc(F)c(Cl)c2)c1
- IC50 (SARS-CoV-2): > 25 µM
- CC50 at 72 h [1]: > 25 µM
- Ratio CC50/IC50 [2]: 1

Compound: O=C(CN1C(C(=O)c2ccc(F)c(Cl)c2)=C(O)c2ccccc2S1(=O)=O)Nc1ccc(C(F)(F)F)cc1
- IC50 (SARS-CoV-2): 2.5 µM
- CC50 at 72 h [1]: > 25 µM
- Ratio CC50/IC50 [2]: 11.1

Compound: O=C(CN1C(C(=O)c2ccc(F)c(Cl)c2)=C(O)c2ccc(F)cc2S1(=O)=O)Nc1ccc(C(F)(F)F)cc1
- IC50 (SARS-CoV-2): 0.88 µM
- t1/2 [3]: 18.5 h
- CC50 at 72 h [1]: > 25 µM
- Activity (CHO-K1): 10.6 µM
- Activity (HFL1): 44.2 µM
- F [4]: 77%
- Activity (NIH3T3): 68 µM
- Activity (Vero): 42.1 µM
- Ratio CC50/IC50 [2]: 30.7
- CL [5]: 0.04 L/h/kg
- inhibition at 10 µM (hERG (KCNH2)): < 1%
- remaining at 0.5 h [6]: 61%
- remaining at 0.5 h [7]: 93%
- Cmax [8]: 14.33 µg/mL
- Activity (L929): 31.4 µM

Compound: N#Cc1ccc(C(=O)C2=C(O)c3ccccc3S(=O)(=O)N2CC(=O)Nc2cccc(OC(F)(F)F)c2)cc1
- IC50 (SARS-CoV-2): 14.3 µM
- CC50 at 72 h [1]: > 25 µM
- Ratio CC50/IC50 [2]: 1.6

Compound: O=C(CN1C(C(=O)c2ccc(F)cc2)=C(O)c2ccccc2S1(=O)=O)Nc1cccc(OC(F)(F)F)c1
- IC50 (SARS-CoV-2): 8.9 µM
- CC50 at 72 h [1]: > 25 µM
- Ratio CC50/IC50 [2]: 2.7

Compound: CC(C)C(=O)C1=C(O)c2ccccc2S(=O)(=O)N1CC(=O)Nc1ccc(C(F)(F)F)cc1
- IC50 (SARS-CoV-2): 7.3 µM
- CC50 at 72 h [1]: > 25 µM
- Ratio CC50/IC50 [2]: 3

Compound: N#Cc1cccc(C(=O)C2=C(O)c3ccccc3S(=O)(=O)N2CC(=O)Nc2ccc(C(F)(F)F)cc2)c1
- IC50 (SARS-CoV-2): 10.7 µM
- CC50 at 72 h [1]: > 25 µM
- Ratio CC50/IC50 [2]: 1.5

Compound: O=C(CN1C(C(=O)c2ccccc2)=C(O)c2ccccc2S1(=O)=O)NC1CCCCC1
- IC50 (SARS-CoV-2): > 25 µM
- CC50 at 72 h [1]: > 25 µM
- Ratio CC50/IC50 [2]: 1

Compound: N#Cc1ccc(C(=O)C2=C(O)c3ccccc3S(=O)(=O)N2CC(=O)c2ccc(F)c(Cl)c2)cc1
- IC50 (SARS-CoV-2): > 25 µM
- CC50 at 72 h [1]: > 25 µM
- Ratio CC50/IC50 [2]: 1

Compound: O=C(CN1C(C(=O)c2ccc(Cl)cc2)=C(O)c2ccccc2S1(=O)=O)Nc1ccc(C(F)(F)F)cc1
- IC50 (SARS-CoV-2): 4 µM
- CC50 at 72 h [1]: > 25 µM
- Ratio CC50/IC50 [2]: 6

Compound: CC(C)C(=O)C1=C(O)c2ccccc2S(=O)(=O)N1CC(=O)Nc1cccc(OC(F)(F)F)c1
- IC50 (SARS-CoV-2): 10.8 µM
- CC50 at 72 h [1]: > 25 µM
- Ratio CC50/IC50 [2]: 1.9

Compound: CCNC(=O)CN1C(C(=O)c2ccccc2)=C(O)c2ccccc2S1(=O)=O
- IC50 (SARS-CoV-2): > 25 µM
- CC50 at 72 h [1]: > 25 µM
- Ratio CC50/IC50 [2]: 1

Compound: O=C(CN1C(C(=O)c2cccc(F)c2)=C(O)c2ccccc2S1(=O)=O)Nc1ccc(C(F)(F)F)cc1
- IC50 (SARS-CoV-2): 7 µM
- CC50 at 72 h [1]: > 25 µM
- Ratio CC50/IC50 [2]: 3.2

Compound: O=C(CN1C(C(=O)c2ccc(Cl)cc2)=C(O)c2ccccc2S1(=O)=O)Nc1cccc(OC(F)(F)F)c1
- IC50 (SARS-CoV-2): 8.5 µM
- CC50 at 72 h [1]: > 25 µM
- Ratio CC50/IC50 [2]: 2.9

Compound: O=C(CN1C(C(=O)c2ccc(F)c(Cl)c2)=C(O)c2ccccc2S1(=O)=O)Nc1cccc(OC(F)(F)F)c1
- IC50 (SARS-CoV-2): 9.2 µM
- CC50 at 72 h [1]: > 25 µM
- Ratio CC50/IC50 [2]: 2.8

Compound: O=C(O)/C=C/N1C(C(=O)c2ccc(F)c(Cl)c2)=C(O)c2ccccc2S1(=O)=O
- IC50 (SARS-CoV-2): > 25 µM
- CC50 at 72 h [1]: > 25 µM
- Ratio CC50/IC50 [2]: 1

Compound: O=C(CN1C(C(=O)c2cccc(F)c2)=C(O)c2ccccc2S1(=O)=O)Nc1cccc(OC(F)(F)F)c1
- IC50 (SARS-CoV-2): 10.1 µM
- CC50 at 72 h [1]: > 25 µM
- Ratio CC50/IC50 [2]: 2.3

Compound: CN1CCN(c2ccc3c(c2)S(=O)(=O)N(CC(=O)Nc2ccc(C(F)(F)F)cc2)C(C(=O)c2ccc(F)c(Cl)c2)=C3O)CC1
- IC50 (SARS-CoV-2): 14 µM
- CC50 at 72 h [1]: > 25 µM
- Ratio CC50/IC50 [2]: 1.6

Compound: O=C(CN1C(C(=O)c2ccc(F)cc2)=C(O)c2ccccc2S1(=O)=O)Nc1ccccc1Cl
- IC50 (SARS-CoV-2): > 25 µM
- CC50 at 72 h [1]: > 25 µM
- Ratio CC50/IC50 [2]: 1

Compound: O=C(CN1C(C(=O)c2cccc(Cl)c2)=C(O)c2ccccc2S1(=O)=O)Nc1cccc(OC(F)(F)F)c1
- IC50 (SARS-CoV-2): 11.9 µM
- CC50 at 72 h [1]: > 25 µM
- Ratio CC50/IC50 [2]: 2.1

Compound: O=C(C1=C(O)c2ccccc2S(=O)(=O)N1Cc1ccccc1)c1ccccc1
- IC50 (SARS-CoV-2): > 25 µM
- CC50 at 72 h [1]: > 25 µM
- Ratio CC50/IC50 [2]: 1

Compound: CCN(CC)CCCC(C)Nc1ccnc2cc(Cl)ccc12 (centres undefined) [CHLOROQUINE]
- IC50 (SARS-CoV-2): 8 µM
- CC50 at 72 h [1]: > 25 µM
- Ratio CC50/IC50 [2]: 3.1

Compound: CCC(CC)COC(=O)[C@H](C)N[P@](=O)(OC[C@H]1O[C@@](C#N)(c2ccc3c(N)ncnn23)[C@H](O)[C@@H]1O)Oc1ccccc1 [REMDESIVIR]
- IC50 (SARS-CoV-2): 7.01 µM
- CC50 at 72 h [1]: > 25 µM
- Ratio CC50/IC50 [2]: 3.6
